# Shown are actives, neighbours in structure and some others; about 1.8% of the full set was active somewhere.
# Runt-CBFb FRET = inhibitors of RUNX1 Runt–CBFb binding, primary screen, biochemical, FRET, Cerulean-Runt, Venus-CBFb, uHTS. Cerulean-Runt/Venus-CBFb FRET ratio 530/480, 1 h. inhibition, % at 20 µM. actives 0.46% (n = 220,000). AID 1496, 2009;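 active means inhibition over about 50% at 20 µM in the single-dose screen, limit read from the data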;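 further: 0% = DMSO wells and 100% = excess unlabeled CBFb competitor control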
# Target sequence (Q01196 whole entry, looked up): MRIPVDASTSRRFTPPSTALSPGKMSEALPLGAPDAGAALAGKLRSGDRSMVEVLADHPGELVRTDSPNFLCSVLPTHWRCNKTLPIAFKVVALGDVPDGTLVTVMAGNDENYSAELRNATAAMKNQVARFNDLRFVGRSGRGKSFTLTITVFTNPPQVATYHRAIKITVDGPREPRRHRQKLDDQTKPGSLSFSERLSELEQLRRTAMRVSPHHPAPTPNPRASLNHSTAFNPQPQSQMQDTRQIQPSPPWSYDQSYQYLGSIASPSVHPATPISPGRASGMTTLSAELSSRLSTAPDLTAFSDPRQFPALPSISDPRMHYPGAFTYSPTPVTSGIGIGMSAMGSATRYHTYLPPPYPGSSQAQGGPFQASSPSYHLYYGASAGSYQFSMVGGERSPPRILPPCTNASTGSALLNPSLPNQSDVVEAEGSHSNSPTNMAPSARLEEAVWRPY
# Target sequence (Q13951 whole entry, looked up): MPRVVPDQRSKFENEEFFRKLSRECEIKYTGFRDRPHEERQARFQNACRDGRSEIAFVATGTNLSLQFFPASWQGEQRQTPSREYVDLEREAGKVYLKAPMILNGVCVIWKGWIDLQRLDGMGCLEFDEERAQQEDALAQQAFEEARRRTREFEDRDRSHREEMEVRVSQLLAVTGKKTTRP
#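 System: Cerulean-labeled Runt domain protein | Quantity: 100 nM of each labeled protein | Schedule: 1 h compound exposure, room temperature | Detection: Fluorescence energy transfer, 422 nm excitation, 530/480 nm emission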
# Rce1 inh = yeast Rce1p protease inhibitors, primary screen, biochemical, fluorescence, cell-free homogeneous; CAAX prenyl protease 2 (Saccharomyces cerevisiae (strain ATCC 204508 / S288c)), Q03530; yeast membranes, quenched prenylated peptide cleavage fluorescence; calls only; actives 0.27% (n = 290,000);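 active means fall in fluorescence gain of 50% or more versus controls, with final raw signal at or below 3038400; inconclusive means same 50% fall but final raw signal above 3038400; inactive means fall in fluorescence gain under 50%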;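 further: plate controls were neutral control wells for no effect and wells lacking membranes for full effect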
# RanGTP-Imp inh = inhibitors of RanGTP-importin-beta interaction, primary screen, biochemical, FRET, CFP-Ran, YFP-importin-beta, homogeneous; actives 1.1% (n = 300,000); inhibition, % (no concentration beside the values); cell-free CFP-Ran/YFP-importin-beta FRET ratio; Ran GTPase (GTP-bound) - importin-beta complex;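 active means more than half of the replicate wells show a fall in the fluorescence ratio signal beyond about 16%, limit read from the data, passing the limit was not always enough; inconclusive means exactly half of the replicate wells pass the set limit; inactive means fewer than half of replicates pass the limit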;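 further: 0% = DMSO wells and 100% = Ran loaded with GDP instead of GTP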
# Platelet DG rel = inhibitors of platelet dense granule secretion, primary screen, cell-based, MLPCN, human platelets; human platelet-rich plasma, SFLLRN dense granule ATP release, luminescence; inhibition, %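 (compounds screened at 7.5 µM in platelet-rich plasma)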; actives 0.22% (n = 300,000);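 active means mean replicate score, as percent of positive control, at or above 50; inconclusive means mean below 50 but at least one replicate at or above 50; inactive means mean and every replicate below 50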
# Runt-SMMHC FRET = inhibitors of RUNX1 Runt–CBFb-SMMHC binding, primary screen, biochemical, FRET, Cerulean-Runt, Venus-CBFb-SMMHC, uHTS | Cerulean-Runt/Venus-CBFb-SMMHC FRET ratio 530/480, 1 h | actives 0.74% (n = 220,000) | Runt-related transcription factor 1 (Homo sapiens) + Core-binding factor subunit beta … | inhibition, % at 20 µM;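 active means mean inhibition across duplicate retests at 20 µM reaching about 50%, limit read from the data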;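 further: 0% = DMSO wells and 100% = wells with excess untagged CBFb-SMMHC; inhibitors lower the FRET ratio by blocking Runt binding to CBFb-SMMHC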
# Runt-CBFb TRFRET = inhibitors of RUNX1 Runt–CBFb binding, biochemical, TR-FRET; shares compounds with Runt-CBFb FRET; actives 20% (n = 480); TR-FRET RUNX1 Runt domain-CBFb binding; inhibition, % at 20 µM; in the data active means inhibition above about 40%
# * hit, by the source's call; i = inactive; ? = inconclusive; / = not tested or not shown.
SMILES,Runt-CBFb FRET,Rce1 inh,RanGTP-Imp inh,Platelet DG rel,Runt-SMMHC FRET,Runt-CBFb TRFRET
COc1cc(Cl)c(C)cc1NC(=S)NN,51*,i,2,0,30,16
CCOc1ccc(CCNC(=O)c2cc3ccccn3n2)cc1OCC,1,i,5,-1,2,/
CC(C)OCCCNC(=S)Nc1ccc(S(N)(=O)=O)cc1,59*,i,2,-1,35,-29
COc1cc(OC)c(C2CC(=O)N3CN(c4ccccc4)CSC3=C2C#N)cc1OC (stereo not given),80*,i,-149,0,111*,25
CC(C)Oc1ccc(S(=O)(=O)N2CCOCC2)cc1NC(=O)Cc1cccs1,/,i,1,4,/,/
O=C(c1ccccc1)c1cnc[nH]1,-1,i,0,4,3,/
O=C1NNC(=O)C2C3C=CC(C4CC34)C12 (stereo not given),3,i,5,1,-3,/
O=C(NCc1ccc(F)cc1)c1ccncc1,/,i,3,-10,/,/
COCCN1C(=S)NC(c2cccc(C(F)(F)F)c2)C(C(=O)N2CCOCC2)=C1C (stereo not given),-1,i,-1,5,6,/
O=C(NNC1=C(C(=O)C(F)(F)F)CCC1)c1ccc(Cl)cc1,77*,i,-4,-5,3,-32
O=C(CCn1c(=O)c2sccc2n(CC(=O)OCc2ccccc2)c1=O)NCc1ccccc1,-1,i,0,-1,3,/
CCOC(=O)C(=O)Nc1ccc(S(=O)(=O)Nc2nccs2)cc1,/,i,-4,9,/,/
CC1(C)CC(=O)c2c(oc3cc(O)c(O)cc23)C1,52*,i,0,0,44,25
O=C(C#Cc1cccc([N+](=O)[O-])c1)c1ccccc1,51*,i,0,-1,30,28
CCC(=O)NC(=S)NNC(=O)c1ccccc1[N+](=O)[O-],51*,i,-3,2,48,-20
CCN(CC)S(=O)(=O)c1cc(NC(=O)CNc2cccc(S(=O)(=O)N3CCOCC3)c2)ccc1C,/,i,2,-3,/,/
CCCc1nc2oc3ccccc3c(=O)c2c(=O)n1CCCOC,2,i,0,3,0,/
O=C(NC1CCCc2ccccc21)C1CCC(CNS(=O)(=O)c2cccc3nsnc23)CC1 (stereo not given),83*,i,?,-1,-2,18
COc1ccc(Cl)cc1NS(=O)(=O)c1cc(Cl)ccc1OC,1,i,-1,1,-5,/
Cc1cc(O)c(Oc2cc(C)cc(O)c2O)c(O)c1,70*,/,-2,-5,62*,54*
CCN(CCn1cccn1)C(=O)c1cccc(OC2CCN(S(C)(=O)=O)CC2)c1,/,i,-2,5,/,/
COCCCNC(=O)c1c(N)n(/N=C/c2ccccn2)c2nc3ccccc3nc12,-1,i,5,-2,1,/
CCCCOC(=O)Nc1ccccc1C(N)=O,51*,i,?,-3,116,2
CCOC(=O)CCC(=O)Nc1ccccc1C(N)=O,0,i,6,-4,-1,/
O=C(O)c1ccccc1C(=O)Nc1n[nH]c(=S)s1,54*,i,-1,5,43,20
SMILES,Runt-CBFb FRET,Rce1 inh,RanGTP-Imp inh,Platelet DG rel,Runt-SMMHC FRET,Runt-CBFb TRFRET
COc1ccc(CCn2c(N)c(C(=O)NCc3ccco3)c3nc4ccccc4nc32)cc1,58*,i,58*,6,79*,26
O=C(CCNS(=O)(=O)c1cccc2nsnc12)NC1CCCc2ccccc21 (stereo not given),2,i,-1,5,2,/
NS(=O)(=O)c1cc(C(=O)OCC(=O)Nc2ccc(N3CCCCC3)cc2)ccc1Cl,81*,i,3,-1,1,17
COc1ccccc1N1CCN(/N=C/c2cc(OC)c(O)c(OC)c2)CC1,59*,i,4,-19,47,35
CCOc1cc(/C=C(\C#N)C(=O)Nc2ccccn2)ccc1O,/,i,1,-6,/,/
CCCCc1c(C)c(C#N)c2nc3ccccc3n2c1Nc1c(C)n(C)n(-c2ccccc2)c1=O,53*,i,21*,-3,65*,-4
COc1ccccc1-c1coc2c(CN3CCN(CCO)CC3)c(O)ccc2c1=O,/,i,0,1,/,/
FC(F)(F)c1cc(-c2ccco2)nc(NCc2ccccc2)n1,1,/,2,-2,-4,/
CCOC(=O)CN1NC2(CCCC(C)C2)NC1=S (stereo not given),51*,i,?,1,32,10
CCn1nc(NS(=O)(=O)c2ccccc2)c2cc3ccccc3nc21,/,i,2,17,/,/
CCCn1c(SCC(=O)NCc2ccco2)nnc1-c1ccncc1,74*,i,1,0,3,-1
Cc1c(NS(=O)(=O)c2ccc3c(c2)CCN3C(=O)C2CC2)c(=O)n(-c2ccccc2)n1C,57*,i,2,-3,-8,-10
COc1cccc2cc(C(C)OC(=O)Nc3ccc(C)cc3)oc12 (stereo not given),1,i,2,10,-1,/
Cc1sc2nc(CN3CCN(c4ccc(O)cc4)CC3)[nH]c(=O)c2c1C,54*,i,?,-9,-4,63*
CCSc1nnc(NC(=O)C2CCCN(S(=O)(=O)c3cnc[nH]3)C2)s1 (stereo not given),64*,i,-2,-4,0,-10
COc1cc(/C=C/C(=O)NCC2CCCCC2)cc(OC)c1OC,/,i,-1,2,/,/
Cc1cccc(S(=O)(=O)NNC(=O)c2sc(C)nc2C)c1,3,i,3,-2,3,/
CC1CC(C)(C)NC(=S)N1CCCC(=O)NCc1ccccc1 (stereo not given),0,i,1,11,0,/
CCOC(=O)C1=C(CCc2ccccc2)NC(=O)NC1c1ccc(C#N)cc1 (stereo not given),/,i,0,0,/,/
Cc1cc(C)c2cc(C#N)c(NCCNC(=S)NCCCN3CCOCC3)nc2c1,23,i,5,2,43,/
Cc1n[nH]c(=O)c2c(NC(=O)COC(=O)Cc3ccc(Cl)cc3Cl)oc(C)c12,/,/,0,0,/,/
C=CCOc1ccc(CNCCc2ccc(S(N)(=O)=O)cc2)cc1,-6,i,3,0,0,/
COc1ccccc1CC(=O)Nc1cccc2ccccc12,/,i,-2,-5,/,/

# Screening data deposited in PubChem by several laboratories.
